Measurements from ChEMBL document CHEMBL1240415, “Design, synthesis and antimicrobial activities of some new quinoline derivatives carrying 1,2,3-triazole moiety” (2010).
In brackets after ≈: the same amount, converted by molar mass.

Key:
Format in all cases: functional
Candida albicans = test: Antifungal activity against Candida albicans after 3 to 4 days by serial plate dilution method; conditions: for MIC: Candida albicans
Outline: (§1)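 Sabouraud agar made from peptone, glucose and agar in water, pH 5.7. Fungal spores suspended in normal saline and used to lawn the plates, which were dried 1 h at 37 °C. Wells punched and compounds added in DMSO, with a DMSO solvent control. Triplicate plates held at 37 °C for 3–4 days. Read-out is inhibition zone diameter.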

Aspergillus fumigatus = test: Antifungal activity against Aspergillus fumigatus NCIM 902 after 3 to 4 days by serial plate dilution method; conditions: for MIC: Aspergillus fumigatus, NCIM 902; outline: as §1
Streptococcus pyogenes = test: Antibacterial activity against Streptococcus pyogenes after 3 to 4 days by serial plate dilution method; conditions: for MIC: Streptococcus pyogenes
Outline: (§2)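 Serial dilutions in Mueller-Hinton broth in tubes, pH adjusted to 5.0 with phosphate buffer. Inoculated with a standardized bacterial suspension and incubated 16–18 h at 37 °C. MIC is the lowest concentration with no visible growth, tested over 6.25–100 µg/mL. Zones come from an agar well diffusion assay: compounds in DMSO are added to wells in seeded agar, DMSO control, triplicate plates, 37 °C for 3–4 days, inhibition zone diameter in mm.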

Aspergillus flavus = test: Antifungal activity against Aspergillus flavus NCIM 524 after 3 to 4 days by serial plate dilution method; conditions: for MIC: Aspergillus flavus, NCIM 524; outline: as §1
Staphylococcus aureus = test: Antibacterial activity against Staphylococcus aureus ATTC 25923 after 3 to 4 days by serial plate dilution method; conditions: for MIC: Staphylococcus aureus, ATTC 25923; outline: as §2
Escherichia coli = test: Antibacterial activity against Escherichia coli ATTC 25922 after 3 to 4 days by serial plate dilution method; conditions: for MIC: Escherichia coli, ATTC 25922; outline: as §2
Klebsiella pneumoniae = test: Antibacterial activity against recultured Klebsiella pneumoniae after 3 to 4 days by serial plate dilution method; conditions: for MIC: Klebsiella pneumoniae; outline: as §2
Pseudomonas aeruginosa = test: Antibacterial activity against Pseudomonas aeruginosa ATCC 27853 after 3 to 4 days by serial plate dilution method; conditions: for MIC: Pseudomonas aeruginosa, ATCC 27853; outline: as §2
Talaromyces marneffei = test: Antifungal activity against recultured Penicillium marneffei after 3 to 4 days by serial plate dilution method; conditions: for MIC: Talaromyces marneffei; outline: as §1
[1] = system: Trichophyton mentagrophytes; test: Antifungal activity against recultured Trichophyton mentagrophytes after 3 to 4 days by serial plate dilution method; conditions: for MIC: Trichophyton mentagrophytes; outline: as §1

| SMILES | MIC (Candida albicans) [µg/mL] | MIC (Aspergillus fumigatus) [µg/mL] | MIC (Streptococcus pyogenes) [µg/mL] | MIC (Aspergillus flavus) [µg/mL] | MIC (Staphylococcus aureus) [µg/mL] | MIC (Escherichia coli) [µg/mL] | MIC (Klebsiella pneumoniae) [µg/mL] | MIC (Pseudomonas aeruginosa) [µg/mL] | MIC (Talaromyces marneffei) [µg/mL] | MIC [1] [µg/mL] | diameter of the inhibition zone (DIZ) (Candida albicans) [mm] | diameter of the inhibition zone (DIZ) (Aspergillus fumigatus) [mm] | diameter of the inhibition zone (DIZ) (Streptococcus pyogenes) [mm] | diameter of the inhibition zone (DIZ) (Aspergillus flavus) [mm] | diameter of the inhibition zone (DIZ) (Staphylococcus aureus) [mm] | diameter of the inhibition zone (DIZ) (Escherichia coli) [mm] | diameter of the inhibition zone (DIZ) (Klebsiella pneumoniae) [mm] | diameter of the inhibition zone (DIZ) (Pseudomonas aeruginosa) [mm] | diameter of the inhibition zone (DIZ) (Talaromyces marneffei) [mm] | diameter of the inhibition zone (DIZ) [1] [mm] |
| --- | --- | --- | --- | --- | --- | --- | --- | --- | --- | --- | --- | --- | --- | --- | --- | --- | --- | --- | --- | --- |
| COc1ccc2nc(C)cc(-n3cc(CN4CCC(c5ccccc5)CC4)nn3)c2c1 | 50 (≈ 121 µM) | 50 (≈ 121 µM) | 12.5 (≈ 30.2 µM) | 50 (≈ 121 µM) | 12.5 (≈ 30.2 µM) | 12.5 (≈ 30.2 µM) | 12.5 (≈ 30.2 µM) | 12.5 (≈ 30.2 µM) | 50 (≈ 121 µM) | 50 (≈ 121 µM) | <10 | <10 | 11 | <10 | 10 | 10 | 11 | 12 | <10 | <10 |
| COc1ccc2nc(C)cc(-n3cc(CN4CCN(c5ccc(C)cc5)CC4)nn3)c2c1 | 12.5 (≈ 29.2 µM) | 12.5 (≈ 29.2 µM) | 50 (≈ 117 µM) | 12.5 (≈ 29.2 µM) | 50 (≈ 117 µM) | 50 (≈ 117 µM) | 50 (≈ 117 µM) | 50 (≈ 117 µM) | 25 (≈ 58.3 µM) | 12.5 (≈ 29.2 µM) | 12 | 10 | <10 | 12 | <10 | <10 | <10 | <10 | <10 | 12 |
| COc1ccc2nc(C)cc(-n3cc(CN4CCOCC4)nn3)c2c1 | 6.25 (≈ 18.4 µM) | 6.25 (≈ 18.4 µM) | 6.25 (≈ 18.4 µM) | 6.25 (≈ 18.4 µM) | 6.25 (≈ 18.4 µM) | 6.25 (≈ 18.4 µM) | 6.25 (≈ 18.4 µM) | 6.25 (≈ 18.4 µM) | 6.25 (≈ 18.4 µM) | 6.25 (≈ 18.4 µM) | 14 | 18 | 16 | 16 | 16 | 16 | 14 | 14 | 12 | 12 |
| CCN1CCN(Cc2cn(-c3cc(C)nc4ccc(OC)cc34)nn2)CC1 | 6.25 (≈ 17.1 µM) | 6.25 (≈ 17.1 µM) | 6.25 (≈ 17.1 µM) | 6.25 (≈ 17.1 µM) | 6.25 (≈ 17.1 µM) | 6.25 (≈ 17.1 µM) | 6.25 (≈ 17.1 µM) | 6.25 (≈ 17.1 µM) | 6.25 (≈ 17.1 µM) | 6.25 (≈ 17.1 µM) | 12 | 14 | 12 | 16 | 18 | 18 | 16 | 12 | 18 | 12 |
| CCN(CC)Cc1cn(-c2cc(C)nc3ccc(OC)cc23)nn1 | 12.5 (≈ 38.4 µM) | 12.5 (≈ 38.4 µM) | 6.25 (≈ 19.2 µM) | 12.5 (≈ 38.4 µM) | 6.25 (≈ 19.2 µM) | 6.25 (≈ 19.2 µM) | 6.25 (≈ 19.2 µM) | 6.25 (≈ 19.2 µM) | 25 (≈ 76.8 µM) | 12.5 (≈ 38.4 µM) | 11 | 10 | 14 | 11 | 12 | 14 | 12 | 12 | <10 | 10 |
| COc1ccc2nc(C)cc(-n3cc(CN4CCN(c5ccccc5)CC4)nn3)c2c1 | 6.25 (≈ 15.1 µM) | 6.25 (≈ 15.1 µM) | 12.5 (≈ 30.2 µM) | 6.25 (≈ 15.1 µM) | 6.25 (≈ 15.1 µM) | 12.5 (≈ 30.2 µM) | 12.5 (≈ 30.2 µM) | 12.5 (≈ 30.2 µM) | 6.25 (≈ 15.1 µM) | 6.25 (≈ 15.1 µM) | 12 | 16 | 10 | 14 | 10 | 12 | 12 | 12 | 16 | 16 |
| COc1ccc2nc(C)cc(-n3cc(CN4CCN(c5ccccc5F)CC4)nn3)c2c1 | 6.25 (≈ 14.5 µM) | 6.25 (≈ 14.5 µM) | 6.25 (≈ 14.5 µM) | 6.25 (≈ 14.5 µM) | 12.5 (≈ 28.9 µM) | 12.5 (≈ 28.9 µM) | 6.25 (≈ 14.5 µM) | 6.25 (≈ 14.5 µM) | 6.25 (≈ 14.5 µM) | 6.25 (≈ 14.5 µM) | 10 | 12 | 14 | 10 | 10 | 10 | 10 | 10 | 12 | 10 |
| COc1ccc2nc(C)cc(-n3cc(CN(C)C)nn3)c2c1 | 6.25 (≈ 21 µM) | 6.25 (≈ 21 µM) | 6.25 (≈ 21 µM) | 6.25 (≈ 21 µM) | 6.25 (≈ 21 µM) | 6.25 (≈ 21 µM) | 6.25 (≈ 21 µM) | 6.25 (≈ 21 µM) | 6.25 (≈ 21 µM) | 6.25 (≈ 21 µM) | 10 | 16 | 14 | 12 | 16 | 14 | 16 | 14 | 18 | 10 |

Now from value to compound, other results behind:

| MIC (Candida albicans) [µg/mL] | MIC (Aspergillus fumigatus) [µg/mL] | MIC (Streptococcus pyogenes) [µg/mL] | MIC (Aspergillus flavus) [µg/mL] | MIC (Staphylococcus aureus) [µg/mL] | MIC (Escherichia coli) [µg/mL] | MIC (Klebsiella pneumoniae) [µg/mL] | MIC (Pseudomonas aeruginosa) [µg/mL] | MIC (Talaromyces marneffei) [µg/mL] | MIC [1] [µg/mL] | SMILES | diameter of the inhibition zone (DIZ) (Candida albicans) [mm] | diameter of the inhibition zone (DIZ) (Aspergillus fumigatus) [mm] | diameter of the inhibition zone (DIZ) (Streptococcus pyogenes) [mm] | diameter of the inhibition zone (DIZ) (Aspergillus flavus) [mm] | diameter of the inhibition zone (DIZ) (Staphylococcus aureus) [mm] | diameter of the inhibition zone (DIZ) (Escherichia coli) [mm] | diameter of the inhibition zone (DIZ) (Klebsiella pneumoniae) [mm] | diameter of the inhibition zone (DIZ) (Pseudomonas aeruginosa) [mm] | diameter of the inhibition zone (DIZ) (Talaromyces marneffei) [mm] | diameter of the inhibition zone (DIZ) [1] [mm] |
| --- | --- | --- | --- | --- | --- | --- | --- | --- | --- | --- | --- | --- | --- | --- | --- | --- | --- | --- | --- | --- |
| 50 (≈ 119 µM) | 50 (≈ 119 µM) | 12.5 (≈ 29.7 µM) | 50 (≈ 119 µM) | 12.5 (≈ 29.7 µM) | 12.5 (≈ 29.7 µM) | 12.5 (≈ 29.7 µM) | 12.5 (≈ 29.7 µM) | 50 (≈ 119 µM) | 50 (≈ 119 µM) | COc1ccc2nc(C)cc(-n3cc(CN4CCN(C5CCCCC5)CC4)nn3)c2c1 | <10 | <10 | 10 | <10 | 10 | 10 | 10 | 10 | <10 | <10 |
| 12.5 (≈ 37 µM) | 12.5 (≈ 37 µM) | 12.5 (≈ 37 µM) | 12.5 (≈ 37 µM) | 50 (≈ 148 µM) | 12.5 (≈ 37 µM) | 50 (≈ 148 µM) | 50 (≈ 148 µM) | 12.5 (≈ 37 µM) | 12.5 (≈ 37 µM) | COc1ccc2nc(C)cc(-n3cc(CN4CCCCC4)nn3)c2c1 | 10 | 10 | 10 | 10 | <10 | 10 | <10 | <10 | 12 | 10 |
| 12.5 (≈ 38.7 µM) | 12.5 (≈ 38.7 µM) | 12.5 (≈ 38.7 µM) | 12.5 (≈ 38.7 µM) | 12.5 (≈ 38.7 µM) | 12.5 (≈ 38.7 µM) | 12.5 (≈ 38.7 µM) | 12.5 (≈ 38.7 µM) | 12.5 (≈ 38.7 µM) | 12.5 (≈ 38.7 µM) | COc1ccc2nc(C)cc(-n3cc(CN4CCCC4)nn3)c2c1 | 10 | 10 | 11 | 11 | 10 | 10 | 11 | 12 | 10 | 12 |
| 6.25 (≈ 17.7 µM) | 6.25 (≈ 17.7 µM) | 6.25 (≈ 17.7 µM) | 6.25 (≈ 17.7 µM) | 6.25 (≈ 17.7 µM) | 6.25 (≈ 17.7 µM) | 6.25 (≈ 17.7 µM) | 6.25 (≈ 17.7 µM) | 6.25 (≈ 17.7 µM) | 6.25 (≈ 17.7 µM) | COc1ccc2nc(C)cc(-n3cc(CN4CCN(C)CC4)nn3)c2c1 | 14 | 18 | 16 | 16 | 16 | 20 | 14 | 14 | 16 | 14 |
